# Screens (PubChem)
# FLuc stim CS = affects firefly luciferase, flagging false hits in luciferase stimulation screens | P08659 | ATPlite luciferase biochemical, luminescence, 10 min; 0 = ATP-free wells, 1 = DMSO control | activation factor at 10 µM | 200,000 tested, under 10 active;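 active = luciferase activation factor, scaled between plate controls, of at least 2 with compound at 10 µM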
# Target sequence (P08659 whole entry, looked up): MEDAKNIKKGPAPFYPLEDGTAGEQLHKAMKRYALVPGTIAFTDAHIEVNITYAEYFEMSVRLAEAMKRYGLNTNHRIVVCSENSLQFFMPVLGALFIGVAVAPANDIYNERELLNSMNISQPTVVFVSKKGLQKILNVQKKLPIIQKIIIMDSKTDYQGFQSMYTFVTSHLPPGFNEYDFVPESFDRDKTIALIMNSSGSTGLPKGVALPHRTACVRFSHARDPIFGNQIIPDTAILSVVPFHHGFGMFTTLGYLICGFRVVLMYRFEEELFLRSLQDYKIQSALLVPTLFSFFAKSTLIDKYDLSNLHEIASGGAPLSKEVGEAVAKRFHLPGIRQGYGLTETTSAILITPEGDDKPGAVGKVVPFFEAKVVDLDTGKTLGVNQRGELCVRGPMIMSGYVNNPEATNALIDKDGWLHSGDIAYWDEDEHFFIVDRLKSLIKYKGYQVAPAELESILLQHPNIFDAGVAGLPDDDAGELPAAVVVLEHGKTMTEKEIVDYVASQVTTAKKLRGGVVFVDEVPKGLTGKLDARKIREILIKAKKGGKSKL
#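 System: cell-free luciferase reagent; medium: PBS as buffer for the ATP substrate; doses: test compounds dosed from 2 mM stocks in 100% DMSO; incubation: 10 min, room temperature; measured by: luminescence from luciferase reaction; read-out: luciferase activation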
# PPC-1+TRAIL kill = kills PPC-1 cancer cells in the presence of TRAIL. AID 1443. 0.41% of 220,000 active. cell killing (% activity), % at 4 µM or 5 µM. PPC-1 cells + TRAIL, ATPLite viability luminescence;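 active = cell killing above 50% in the first pass at 4 µM, then a duplicate retest at 5 µM averaging 50% or more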;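 note: plate controls were cells with TRAIL plus DMSO for no effect and medium-only wells lacking cells for full effect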
# APP 5'UTR act = activates APP 5'UTR luciferase reporter | 1% of 190,000 active | activation, % at 2 µM | AID 1276 | SH-SY5Y APP 5'UTR luciferase reporter, luminescence; zero percent = DMSO vehicle wells;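 active = activation above a set limit, based on mean plus 3 SD of controls, cut at about 140% in these data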
# TRAIL sens C8 = caspase-8 TRAIL sensitization | NB7+C8 cells + TRAIL, ATPlite viability luminescence | inhibition (viability loss, TRAIL sensitization), % at 10 µM | 1% of 360,000 active | AID 624354;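 active = compounds causing at least 50% loss of cell viability in the single-dose screen, relative to plate controls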
# NF-kB expr up = compounds increasing NF-kB expression in human neuronal cells; 1.6% of 190,000 active; AID 1239; NF-kB reporter expression; hits give high values; fold change at 12.5 µM; in the data active = fold change above about 3.3
# FLuc inhib CS = inhibits firefly luciferase, flagging false hits in luciferase inhibition screens; 1.5% of 200,000 active; P08659; ATPLite firefly luciferase biochemical luminescence, 10 min; AID 1006; inhibition, % at 10 µM;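 active = inhibition above about 50% when tested at 10 µM, limit read from the data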
# Active calls of the source: *; · = not tested or not shown. Hits are enriched below; roughly 2.2% of the tested compounds scored in any of these assays.
SMILES,FLuc stim CS,PPC-1+TRAIL kill,APP 5'UTR act,TRAIL sens C8,NF-kB expr up,FLuc inhib CS
Cc1ccc(C)c(NC(=O)CN2C(=O)C3CC=CCC3C2=O)c1 (stereo unspecified),·,·,·,-11,·,·
c1ccc(CCNc2nc(-c3ccncc3)cs2)cc1,1,11,22,0,1.7,2
Cc1ccccc1Cn1nnc2c1C(=O)c1ccccc1C2=O,·,·,6,52*,0.89,·
c1ccc(-c2cn(-c3ccccc3)c3[n+]2CCS3)cc1,1,14,5,23,1.1,4
Cc1ccsc1/C=C1\CCc2ccccc2C1=O,0.1,50,138*,79*,3.5*,92*
Cc1cc(SCC(=O)Nc2cccc(S(=O)(=O)NC3=NCCCCC3)c2)c(C)cc1Br,1.1,11,14,-6,3.4*,-7
O=C(/C=C/c1ccnc2ccccc12)c1cccs1,0,26,183*,31,1,96*
Cc1ccoc1C(=O)Nc1ccc2ccccc2c1,·,·,·,54*,·,·
Cc1ccc(Nc2nc(N)nc(CN3CCN(c4ccccc4)CC3)n2)cc1Cl,1.1,15,-6,7,0.65,-7
O=C(NCc1cccnc1)C12CC3CC(CC(Cl)(C3)C1)C2,·,·,·,-6,·,·
CCC(C(=O)OC(C)C)c1ccc2ccccc2c1 (stereo unspecified),·,·,·,4,·,·
COc1ccccc1NC1=C(N2CCCCC2)C(=O)c2ccccc2C1=O,1,72*,11,50,1.2,0
COCC(=O)Nc1c(C(=O)Nc2ccc3c(c2)OCO3)oc2ccccc12,·,·,·,12,·,·
CCOC(=O)/C(C#N)=C/c1cc(C)n(-c2ccc(C)cc2)c1C,0.6,14,33,28,1.3,42
Cc1c(CN(C)C)c2c(n1C)C(=O)c1ccc(Br)cc1-2,1,1,15,-2,3.3*,-5
CCC(CC)C(=O)Oc1c(C(=O)N(C)C)cccc1-c1ccccc1,·,·,·,-8,·,·
CC1CN(C(=O)c2ccccc2C(=O)c2ncc[nH]2)CC(C)O1 (stereo unspecified),1,9,11,-7,0.99,5
Cc1cc(C(=O)Nc2ccc3c(c2)OCCO3)c(C)o1,0.5,27,132,22,4.6*,54*
Cc1ccc2nc(SCC(=O)N3CCC(Cc4ccccc4)CC3)nc(=O)n2c1,·,·,·,10,·,·
COCCn1c(C)cc(C(=O)COC(=O)c2ccc[nH]c2=O)c1C,0.2,35,-1,13,0.29,84*
CC(C)OCCCNc1ncnc2c1cnn2-c1ccccc1,0.3,·,194*,49,6*,74*
CCN1CCc2nc(NC(=O)c3ccccc3)sc2C1,0.5,49,116,50*,0.4,46
CSc1ccc(C2NC(=O)c3ccccc3N2)cc1 (stereo unspecified),·,·,·,51*,·,·
O=c1ccc(-c2nc3ccccc3n2C(CCc2ccccc2)c2nc3ccccc3[nH]2)c[nH]1 (stereo unspecified),·,·,·,6,·,·
COC(=O)c1ccc2c(=O)n(CCCCCC(=O)NCCNC(C)=O)c(=O)[nH]c2c1,1,11,10,-12,1.1,-4
SMILES,FLuc stim CS,PPC-1+TRAIL kill,APP 5'UTR act,TRAIL sens C8,NF-kB expr up,FLuc inhib CS
CC(C)c1nnc(NC(=O)c2sc3ccccc3c2Cl)s1,0.4,19,18,20,2.5,64*
CCCC(=O)NC(c1ccccc1OC)c1ccc2cccnc2c1O (stereo unspecified),1,44,-75,16,4.7*,-5
COc1ccc(N2CCN(S(=O)(=O)c3ccc4c(c3)OCCO4)CC2)cc1,1,3,9,-4,1,-4
O=C(Oc1ccccc1C(=O)Nc1ccccc1)c1ccccc1Br,1,21,-59,50,3.7*,-2
CCN(CC)S(=O)(=O)c1cc(C(=O)OCC(=O)Nc2ccc(-c3nc4ccc(C)cc4s3)cc2)ccc1F,0.8,28,143*,74*,6*,19
Cc1ccc(-c2cc(C(=O)NCC3CCCO3)no2)cc1 (stereo unspecified),0.6,47,112,19,3.2,43
c1ccc(NC2=Nc3ccccc3CS2)cc1,0.9,6,113,4,3.6*,10
O=S1(=O)C=C(Sc2nnc(-c3ccccc3)o2)c2ccccc21,1,21,-96,73*,0.14,2
O=C(O)c1cc(Cl)c(Cl)cc1C(=O)Nc1cccc2cccnc12,1.1,44,-12,-2,1.2,-6
CC(C)n1c(-c2ccc(N(C)C)cc2)nc2ccccc21,0.6,14,170*,42,1.4,42
COC(=O)C[C@@H]1C[C@H]2c3cc(NC(=O)Nc4ccccc4F)ccc3O[C@H]2[C@H](CO)O1,·,·,·,2,·,·
Cc1ccc(SCC(=O)Nc2ccc(N3CCN(c4ccccc4)CC3)c(F)c2)cc1,1.1,2,6,-8,1.1,-7
COn1c(-c2ccccc2)nc2ccc(Cl)cc21,0.8,0,·,0,2,20
CSCc1cccc(C(=O)OC(C)C(=O)Nc2c(C)n(C)n(-c3ccccc3)c2=O)c1 (stereo unspecified),·,·,·,-1,·,·
Cc1cc(NC(=O)C(C)C)ncc1NC(=O)c1cccc(F)c1,1,14,3,35,1.1,-3
Cc1ccn2cc(-c3cccc(NS(C)(=O)=O)c3)nc2c1,0.4,32,90,27,2.8,58*
Cc1cccc(NC(=O)Nc2cccc(F)c2)n1,1,6,20,-6,2.5,4
COc1ccccc1C(=O)Nc1onc(C)c1C#N,1,-4,1,2,1.2,-4
CSc1ccccc1NC(=O)c1ccc(N2CC3CC(C2)c2cccc(=O)n2C3)c(NC(=O)c2cccnc2)c1 (stereo unspecified),·,·,·,-15,·,·
Cc1ccc(/C=C2/Sc3ccc(C(=O)NCCN4CCOCC4)cc3NC2=O)cc1,·,·,·,4,·,·
Cc1ccnc(NC(=O)c2cccs2)c1,0.6,23,77,46,2.4,41
CC(C)(C)n1ncc2c(=O)n(CC(=O)NCc3ccco3)cnc21,1,21,70,-1,1.9,4
S=C1NC(c2cccs2)=CC(c2ccc(Br)cc2)N1 (stereo unspecified),1,34,12,0,4*,1
COc1ccccc1OC(C)C(=O)Nc1nc(-c2ccc(S(=O)(=O)N3CCOCC3)cc2)cs1 (stereo unspecified),1,5,-10,0,0.87,-3
Cc1cc(C)c(C)c(S(=O)(=O)N2CCN(CC(=O)c3c(N)n(Cc4ccccc4)c(=O)n(C)c3=O)CC2)c1C,1,20,-5,61*,0.84,-1
SMILES,FLuc stim CS,PPC-1+TRAIL kill,APP 5'UTR act,TRAIL sens C8,NF-kB expr up,FLuc inhib CS
COc1ccc(C=NCCCN2CCOCC2)cc1,1,-5,3,3,0.99,-2
Cc1nnc(NC(=O)c2cc3ccccc3o2)s1,·,·,·,42,·,·
COc1ccc(OCCSc2ncccn2)cc1,0.8,17,160*,9,4.1*,19
O=C(O)c1ccc(N/N=C/c2cc3ccccc3nc2Cl)cc1,·,14,·,15,·,·
O=C(/C=C/c1ccc2c(c1)OCCCO2)c1ccccc1O,0.2,16,216*,39,3.6*,77*
Cc1c(NC2(C#N)CCCC2)c(=O)n(-c2ccccc2)n1C,1,19,-7,-3,1,-2
CCc1nc(N)nc(N)c1-c1ccc(N(C)Cc2ccccc2)c([N+](=O)[O-])c1,·,·,·,70*,·,·
